Active and inactive are the calls of the source. The rule behind the calls is not given here.
Columns and labels:
MDA-MB-231 [1] = test: Antiproliferative activity against human MDA-MB-231 cells after 4 days by microplate assay; type: functional, cell-based; conditions: MDA-MB-231, 96 h
Method in brief: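 MDA-MB 231 cells grown in McCoy-5a with L-glutamine, gentamycin, NaHCO3 and 5% FCS; 2–3 days growth at 37 °C, 5% CO2 before compound in fresh medium (controls 0.1% DMF); about 4 days exposure; 1% glutaric dialdehyde fixation, 0.02% crystal violet, 70% EtOH elution, OD 578 nm; mean of two experiments with 16–24 replicates.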

MCF7 = test: Antiproliferative activity against human MCF7 cells after 5 days by microplate assay; type: functional, cell-based; conditions: MCF7, 120 h
Method in brief: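 MCF-7 cells grown in EMEM with sodium pyruvate, gentamycin, NaHCO3, phenol red and 10% FCS; seeded in 96-well plates and grown 2–3 days at 37 °C, 5% CO2, then medium with compound (DMF stock; controls 0.1% DMF) for 5 days; glutaric dialdehyde fixation, 0.02% crystal violet stain, ethanol extraction, OD 578 nm; mean of two experiments, 16–24 replicates.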

HL-60 [2] = test: Antiproliferative activity against human HL60 cells after 48 hrs by MTT assay; type: functional, cell-based; conditions: HL-60, 48 h
Method in brief: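 HL-60 human leukemia cells kept in log growth in RPMI 1640 with 10% FCS, penicillin G and streptomycin; treated for 48 h; growth read by MTT assay; IC50 = 50% and IC90 = 90% inhibition of cell growth; values given ± SD.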

HL-60 [3] = test: Induction of apoptosis in human HL60 cells assessed as increase in caspase 3 activation at 2.0 uM after 24 hrs; type: functional
U373 MG [4] = test: Antiproliferative activity against human U373 MG cells at 10 nM; type: functional, cell-based; conditions: U-373MG ATCC
Method in brief: (§1)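 U-373 MG glioblastoma cells in EMEM-type medium with 5% FCS under permanent exposure to 10–200 nM; plates fixed with glutaric dialdehyde at various times, stored cold, then crystal violet stained together; absorbance expressed as corrected T/C = (T − C0)/(C − C0) × 100 (%).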

U373 MG [5] = test: Antiproliferative activity against human U373 MG cells at 200 nM after 100 hrs; type: functional, cell-based; conditions: U-373MG ATCC
Method in brief: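 Confluent (resting) U-373 MG cultures exposed to compound, with DMSO solvent controls, for up to ~150 h; crystal violet staining of fixed cells at various times; effect expressed as cytocidal effect (%) versus time.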

HL-60 [6] = test: Induction of apoptosis in human HL60 cells assessed as caspase 3 activation at 100 nM after 24 hrs; type: functional, cell-based
Method in brief: (§2)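 HL-60 cells (3 million at 5 × 10^5 cells/mL) treated 24 h at 37 °C, 5% CO2; hypotonic Hepes/DTT/EDTA/CHAPS lysates on ice; Ac-DMQD-AMC (1.0 μM final) cleaved 60 min at 30 °C; released AMC separated by RP-HPLC, quantified fluorometrically (ex 355 or 400, em 435 nm) against AMC standards; activity in pmol/min/mg; means of three experiments ± SD.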

U373 MG [7] = test: Antiproliferative activity against human U373 MG cells after 72 hrs; type: functional, cell-based; conditions: U-373MG ATCC
Method in brief: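 Human U-373 MG glioblastoma cells grown in EMEM with sodium pyruvate, gentamycin, NaHCO3, phenol red and 5% FCS. Exposure was continuous at 10, 50, 100 and 200 nM, with DMF in the controls. Plates were fixed with glutaric dialdehyde at intervals and stained together with crystal violet. Absorbance read at 578 nm; corrected T/C% = (T − C0)/(C − C0) × 100.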

[8] = Inhibition of tubulin polymerization at 5 uM by microplate assay
Method in brief: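 Tubulin suspended in cold G-PEM buffer with 5% glycerol and depolymerised at 0 °C. It was added to compound that had been diluted 1:10 from DMSO stock into G-PEM in wells prewarmed to 37 °C. Turbidity was read at 355 nm every minute for 28–30 min at 37 °C. Solvent controls held 1% DMSO; colchicine (5 µM) and paclitaxel (2 µM) were run as references.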

HL-60 [9] = test: Induction of apoptosis in human HL60 cells assessed as increase in caspase 3 activation at 500 nM after 24 hrs; type: functional, cell-based; method in brief: as §2
U-87 MG [10] = test: Effect on cell morphology in human U87 MG cells assessed as disruption of microtubule network at 10 nM by confocal fluorescence microscopy; type: functional, cell-based; conditions: U-87MG ATCC
Method in brief: (§3)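 U-87 MG cells at 75% confluence in chamber slides treated 3 h at 37 °C (EtOH vehicle); fixed in 4% paraformaldehyde, permeabilized with 1% Triton X-100; α-tubulin immunostained (Cy5 secondary), nuclei with SYTOX Green; imaged by confocal laser scanning microscopy.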

U373 MG [11] = test: Antiproliferative activity against human U373 MG cells at 50 nM after 72 hrs; type: functional, cell-based; conditions: U-373MG ATCC; method in brief: as §1
U-87 MG [12] = test: Effect on cell morphology in human U87 MG cells assessed as disruption of microtubule network at 50 nM by confocal fluorescence microscopy; type: functional, cell-based; conditions: U-87MG ATCC; method in brief: as §3
MDA-MB-231 [13] = test: Cell cycle arrest in human MDA-MB-231 cells assessed as decrease in accumulation at G1/G0 phase after 24 hrs by flow cytometry; type: functional, cell-based
Method in brief: (§4)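 MDA-MB 231 cells at 70–80% confluence in 75 cm2 flasks exposed 24 h (DMF vehicle, 0.1% final); trypsinized, fixed in ice-cold 70% EtOH, DNA extraction buffer, propidium iodide stain ≥30 min at room temperature; 8000–15,000 events analysed by flow cytometry for sub-G1, G1/G0, S and G2/M fractions; representative of two experiments.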

MDA-MB-231 [14] = test: Cell cycle arrest in human MDA-MB-231 cells assessed as increase in accumulation at G2/M phase after 24 hrs by flow cytometry; type: functional, cell-based; method in brief: as §4
[15] = Inhibition of tubulin polymerization at 5 uM by microplate assay
HL-60 [16] = test: Induction of apoptosis in human HL60 cells assessed as increase in caspase 3 activation at 1 uM after 24 hrs; type: functional, cell-based
HL-60 [17] = test: Induction of apoptosis in human HL60 cells assessed as increase in caspase 9 activation at 1 uM after 24 hrs; type: functional, cell-based

| Structure (SMILES) | IC50 (MDA-MB-231 [1]) [nM] | IC50 (MCF7) [nM] | further results |
| --- | --- | --- | --- |
| CCCCc1ccc2[nH]c(-c3ccc(CC)cc3)c(/C=N/NC(=O)c3cccnc3)c2c1 | 53 | 100 |  |
| CCCCc1ccc2[nH]c(-c3ccc(OC)cc3)c(/C=N/NC(=O)c3cccc(O)c3)c2c1 | 30 |  |  |
| COc1cc([C@@H]2c3cc4c(cc3[C@@H](O[C@@H]3O[C@@H]5CO[C@@H](C)O[C@H]5[C@H](O)[C@H]3O)[C@H]3COC(=O)[C@H]23)OCO4)cc(OC)c1O [ETOPOSIDE] |  |  | IC50 (HL-60 [2]): 315 nM; Activity (HL-60 [3]): 3.37 |
| CCCCc1ccc2[nH]c(-c3ccc(OC)cc3)c(/C=N/NC(=O)c3cccc(OC)c3)c2c1 | 55 |  |  |
| CCCCc1ccc2[nH]c(-c3ccc(C(F)(F)F)cc3)c(/C=N/NC(=O)c3ccc([N+](=O)[O-])cc3)c2c1 | 2040 | 6340 |  |
| CCCCc1ccc2[nH]c(-c3ccc(OC)cc3)c(/C=N/NC(=O)c3ccc(OC)cc3)c2c1 | 61 | 226 |  |
| CCCCc1ccc2[nH]c(-c3ccc(C(F)(F)F)cc3)c(/C=N/NC(=O)c3cccnc3)c2c1 | 97 | 260 |  |
| CCCCc1ccc2[nH]c(-c3ccc(OC)cc3)c(/C=N/NC(=O)c3cccnc3)c2c1 | 35 | 75 | Activity (U373 MG [4]): Active; Activity (U373 MG [5]): Active; IC50 (HL-60 [2]): 50 nM; IC90 (HL-60 [2]): 115 nM; Activity (HL-60 [6]): Active |
| CCCCc1ccc2[nH]c(-c3ccc(OC)cc3)c(/C=N/NC(=O)c3ccccn3)c2c1 | 34 | 160 | IC50 (HL-60 [2]): 213 nM; IC90 (HL-60 [2]): 333 nM |
| CCCCc1ccc2[nH]c(-c3ccc(C(F)(F)F)cc3)c(/C=N/NC(=O)c3ccc(Cl)cc3)c2c1 | 329 | 1060 |  |
| C=C(C)[C@H]1Cc2c(ccc3c2O[C@@H]2COc4cc(OC)c(OC)cc4[C@@H]2C3=O)O1 |  |  | Activity (U373 MG [7]): Active |
| CCCCc1ccc2[nH]c(-c3ccc(C(F)(F)F)cc3)c(/C=N/NC(=O)c3ccccc3)c2c1 | 300 | 460 |  |
| CCCCc1ccc2[nH]c(-c3ccc(OC)cc3)c(/C=N/NC(=O)c3ccc([N+](=O)[O-])cc3)c2c1 | 115 | 312 |  |
| CCCCc1ccc2[nH]c(-c3ccc(CC)cc3)c(/C=N/NC(=O)c3ccncc3)c2c1 | 80 | 150 |  |
| COc1cc2c(c(OC)c1OC)-c1ccc(OC)c(=O)cc1[C@@H](NC(C)=O)CC2 |  |  | Activity [8]: Active |
| CCCCc1ccc2[nH]c(-c3ccc(OC)cc3)c(/C=N/NC(=O)c3ccc(Cl)cc3)c2c1 | 90 | 220 |  |
| COc1ccc(-c2[nH]c3ccc(C)cc3c2/C=N/NC(=O)c2ccncc2)cc1 | 290 | 200 |  |
| CCCCc1ccc2[nH]c(-c3ccc(OC)cc3)c(/C=N/NC(=O)c3ccccc3OC)c2c1 | 21 | 71 | IC50 (HL-60 [2]): 74 nM; IC90 (HL-60 [2]): 142 nM; Activity (HL-60 [9]): Active |
| CC[C@]1(O)C[C@H]2CN(CCc3c([nH]c4ccccc34)[C@@](C(=O)OC)(c3cc4c(cc3OC)N(C=O)[C@H]3[C@@](O)(C(=O)OC)[C@H](OC(C)=O)[C@]5(CC)C=CCN6CC[C@]43[C@@H]65)C2)C1 [VINCRISTINE] | 6 | 2 | Activity (U-87 MG [10]): Active |
| CCCCc1ccc2[nH]c(-c3ccc(OC)cc3)c(/C=N/NC(=O)c3ccc(F)cc3)c2c1 | 19 | 84 | Activity (U373 MG [11]): Active; Activity (U373 MG [5]): Active; Activity (U-87 MG [12]): inactive; IC50 (HL-60 [2]): 91 nM; IC90 (HL-60 [2]): 164 nM; Activity (HL-60 [9]): Active |
| CCCCc1ccc2[nH]c(-c3ccc(C(F)(F)F)cc3)c(/C=N/NC(=O)c3ccccn3)c2c1 | 260 | 310 |  |
| CCCCc1ccc2[nH]c(-c3ccc(OC)cc3)c(/C=N/NC(=O)c3ccccc3)c2c1 | 32 | 130 | Activity (MDA-MB-231 [13]): Active; Activity (MDA-MB-231 [14]): Active |
| CC(=O)O[C@H]1C(=O)[C@@]2(C)[C@H]([C@H](OC(=O)c3ccccc3)[C@]3(O)C[C@H](OC(=O)[C@H](O)[C@@H](NC(=O)c4ccccc4)c4ccccc4)C(C)=C1C3(C)C)[C@]1(OC(C)=O)CO[C@@H]1C[C@@H]2O |  |  | Activity [15]: Active |
| CCCCc1ccc2[nH]c(-c3ccc(C(F)(F)F)cc3)c(/C=N/NC(=O)c3ccc(OC)cc3)c2c1 | 284 | 618 |  |
| CCCCc1ccc2[nH]c(-c3ccc(C(F)(F)F)cc3)c(/C=N/NC(=O)c3ccncc3)c2c1 | 94 | 100 | Activity (HL-60 [16]): Active; Activity (HL-60 [17]): Active |
| CCCCc1ccc2[nH]c(-c3ccc(OC)cc3)c(/C=N/NC(=O)c3ccncc3)c2c1 | 29 | 69 |  |
| CCCCc1ccc2[nH]c(-c3ccc(OC)cc3)c(/C=N/O)c2c1 | 40 | 212 |  |

From ChEMBL document CHEMBL1150769, “Aroyl hydrazones of 2-phenylindole-3-carbaldehydes as novel antimitotic agents” (Bioorg Med Chem, 2008)
